Only some compounds are listed: those with a hit (about 0.79% of all), similar ones and a draw of the others.
bIAP inhibitor: bovine intestinal alkaline phosphatase inhibitors, primary screen, selectivity assay for TNAP inhibitor project, biochemical, bovine IAP, CDP-star luminescence. alkaline phosphatase, intestinal [Bos taurus]. AID 1019, 2008. purified bovine IAP, 30 min. inhibition, % at 20 µM. 190,000 tested, under 10 active;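 active means over 50% inhibition of intestinal alkaline phosphatase at 20 µM in the single-dose screen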
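System: purified bovine intestinal alkaline phosphatase (IAP) enzyme; Input: IAP diluted 1/65,000,000 in the well; Measured by: CDP-star luminescence signal; Compound dosing: 20 µM single dose; Incubation: 30 min reaction at room temperature.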
mIAP inh: inhibitors of mouse IAP, primary screen, biochemical, luminescence, uHTS. intestinal alkaline phosphatase [Mus musculus]. purified mouse IAP, CDP-Star luminescence, 30 min. inhibition, % at 10 µM. hit rate 0.2% among 330,000. AID 2806, 2010;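 active means inhibition of at least 40% at 10 µM in the primary screen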;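 further: plate controls were DMSO with enzyme for no effect and no enzyme wells for full effect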
bIAP act: bovine intestinal alkaline phosphatase activators, primary screen, biochemical, bovine IAP, CDP-star luminescence; alkaline phosphatase, intestinal [Bos taurus]; purified bovine IAP, 30 min; hits give high values; fold of DMSO-control signal, blank-subtracted; activation factor at 20 µM; hit rate 0.17% among 200,000;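 active means activation factor of 2 or more at 20 µM, a signal rise over negative controls twice the positive control's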
hIAP activ: human IAP activators, primary screen, biochemical, luminescence, uHTS. Intestinal-type alkaline phosphatase (Homo sapiens), P09923. hit rate 0.16% among 330,000. purified human IAP, CDP-Star luminescence, 30 min; hits give high values; 1 = vehicle-only enzyme, 0 = enzyme-free background. activation factor at 10 µM. AID 2524, 2010;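 active means activation factor of the enzyme at least 2-fold when tested at 20 µM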
Target sequence (P09923 whole entry, looked up): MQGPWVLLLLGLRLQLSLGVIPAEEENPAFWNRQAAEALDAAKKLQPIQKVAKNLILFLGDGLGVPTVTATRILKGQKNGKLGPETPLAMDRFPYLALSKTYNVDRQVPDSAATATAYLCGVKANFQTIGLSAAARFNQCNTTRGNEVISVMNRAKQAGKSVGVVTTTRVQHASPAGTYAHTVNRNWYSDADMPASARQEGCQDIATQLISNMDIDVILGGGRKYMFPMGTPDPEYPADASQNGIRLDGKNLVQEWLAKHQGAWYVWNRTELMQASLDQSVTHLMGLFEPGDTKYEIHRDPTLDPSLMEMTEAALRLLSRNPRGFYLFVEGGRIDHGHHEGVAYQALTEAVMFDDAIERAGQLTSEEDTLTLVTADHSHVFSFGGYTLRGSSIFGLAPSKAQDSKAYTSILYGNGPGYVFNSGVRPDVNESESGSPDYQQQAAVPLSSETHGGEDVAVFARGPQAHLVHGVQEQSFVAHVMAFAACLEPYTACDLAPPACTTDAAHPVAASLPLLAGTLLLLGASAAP
hIAP block: human IAP inhibitors, primary screen, biochemical, luminescence, uHTS | inhibition, % at 10 µM | Intestinal-type alkaline phosphatase (Homo sapiens), P09923 | purified IAP, CDP-Star luminescence, 30 min | hit rate 0.12% among 330,000;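 active means inhibition reaching a set limit with compound at 10 µM in the primary screen, cut at about 35% in these data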;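 further: plate controls were DMSO wells with enzyme for no effect and no-enzyme buffer wells for full effect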
mIAP activ: activators of mouse IAP, primary screen, biochemical, luminescence, uHTS; intestinal alkaline phosphatase [Mus musculus]; activation factor at 10 µM; hit rate 0.24% among 330,000; muIAP, CDP-Star luminescence, 30 min; hits give high values; 1 = vehicle-only enzyme signal, 0 = enzyme-free wells;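 active means activation factor of at least 2 at 20 µM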
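Assay system: mouse IAP enzyme / Compound: DMSO-dissolved test compounds / Timing: 30 min, room temperature / Measured by: luminescence from enzymatic CDP-Star hydrolysis / Control set: DMSO-only wells, enzyme-free buffer wells as negative control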
mIAP inh conf: inhibitors of mouse IAP, confirmation, biochemical, luminescence, single concentration. shares compounds with mIAP inh. purified mouse IAP, CDP-Star luminescence, 30 min. inhibition, % at 10 µM. hit rate 4.7% among 11,000. AID 434971, 2010;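 active means inhibition of at least 40% at 10 µM in either of the two replicates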;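 further: plate controls were DMSO wells with enzyme for no effect and buffer wells lacking enzyme for full effect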
* = called active by the depositor; i = inactive; x = no result shown.

SMILES	bIAP inhibitor	mIAP inh	bIAP act	hIAP activ	hIAP block	mIAP activ	mIAP inh conf
O=C(O)c1ccc(S(=O)(=O)N2CCC(NC(=O)C3CCCCC3)CC2)cc1	x	4	x	0.86	14	0.96	x
COc1cc2c(ccc3cc(OC)c(OC)c(O)c32)cc1O	x	50*	x	0.94	6	0.49	58*
N=C1S/C(=C\c2ccco2)C(=O)N1c1nccs1	-10	60*	1.1	1.1	-15	0.4	65*
CN(c1cccc(NC(=O)Nc2cccc(Cl)c2)c1)S(C)(=O)=O	7	-273	0.9	1.1	-13	3.7*	-147
Cc1ccc2nc(NCc3ccccc3)[nH]c2c1	-177	x	2.8*	x	x	x	x
Cc1ccc(NC(=O)NCC2CCN(Cc3cccc(Cl)c3)CC2)cc1Cl	-14	-322	1.1	1.4	-39	4.2*	-87
CC(NC(=O)Nc1ccc(Cl)c(Cl)c1)C(c1ccccc1)N1CCOCC1 (stereo not drawn)	-15	-330	1.1	1.2	-22	4.3*	-221
Cn1cccc1/C=N/NC(=O)C12CC3CC(CC(C3)C1)C2	17	-5	0.8	0.93	7	1.1	x
C#CCOCCOCCOCCNc1nc(N2CCN(C(=O)CCCCCCCCCCNC(=O)[C@H](CCCN=C(N)N)n3cc(C[C@@H](C)CC)nn3)CC2)nc(N2CCN(C(=O)CCCCCCCCCCNC(=O)[C@@H]([C@H](C)CC)n3cc(CCCCCN)nn3)CC2)n1	x	-463	x	1.5	-50	5.6*	i
O=C(Nc1nc(-c2ccco2)c(-c2ccco2)s1)C1CC(=O)N(c2ccc3c(c2)OCCO3)C1 (stereo not drawn)	5	54*	0.9	0.91	9	0.46	69*
O=C(Nc1cccc(-c2cccc(Cl)c2)c1)C1CCN(Cc2ccc(CO)o2)CC1	x	-296	x	1.1	-12	4*	-161
Cc1ccc(C2(O)C(=O)c3ccccc3C2=O)c(O)c1C	x	-4	x	1	-1	1	x
COc1ccc(NC(=O)NC2CCCc3ccccc32)c(OC)c1 (stereo not drawn)	x	-13	x	1	-4	1.1	x
COc1ccccc1C(CC(=O)Nc1ccc(Cl)cc1)c1ccc(OC(C)C)cc1 (stereo not drawn)	x	-268	0.4	1.3	-28	3.7*	-91
Cc1ccc(C)c(N2CCN(C(=O)C3CCCN(c4ncnc5c4nc4n5CCCCC4)C3)CC2)c1 (stereo not drawn)	x	1	x	1.2	-18	0.99	x
O=C(O)c1ccc2c(c1)C(=O)N(Cc1ccc3c(c1)OCO3)C2=O	-3	4	1	0.82	18	0.96	x
COc1ccc(OCC(=O)NNC(=O)c2nn(C)c(=O)c3ccccc23)cc1	-6	9	1.1	1.2	-22	0.91	x
c1ccc(CC2=NCCN2)cc1	6	-14	0.9	1	-4	1.1	x
C[C@@H]1CN([C@@H](C)CO)C(=O)c2cccc(NC(=O)Nc3ccc(F)cc3)c2O[C@@H]1CN(C)Cc1ccc(Oc2ccccc2)cc1	x	-333	x	0.85	15	4.3*	-117
O=C1CN(C(=O)c2ccc(Br)o2)C(c2ccccc2)c2cc(F)ccc2N1 (stereo not drawn)	14	-5	0.9	0.97	3	1	x
Cc1cc(=O)[nH]c(N)n1	x	3	x	0.97	3	0.97	x
Cc1cc2cccc(C)c2nc1SCC(=O)NNC(=O)c1ccco1	-23	-8	1.2	1.7	-74	1.1	x
Cc1n[nH]c(=O)nc1N1CCN(c2ccccc2)CC1	8	-4	0.9	0.66	34	1	x
Cc1cc(Cl)ccc1NC(=S)NCCC(c1ccccc1)c1ccccc1	-39	-266	1.4	1.1	-9	3.7*	-105
CCOc1cc(/C=N/Nc2nc(-c3cccs3)c(NC(C)=O)s2)ccc1O	x	41*	x	0.86	14	0.59	44*
SMILES	bIAP inhibitor	mIAP inh	bIAP act	hIAP activ	hIAP block	mIAP activ	mIAP inh conf
Cc1ccc2[nH]c(=O)c(C(c3nnnn3CC3CCCO3)N3CCc4ccccc4C3)cc2c1 (stereo not drawn)	4	70*	1	1.1	-12	0.3	74*
NC(=O)c1sc2nc3c(c(-c4ccco4)c2c1N)CCC3	11	43*	0.9	1.1	-8	0.57	57*
CC(=O)c1cc(C(c2csc(C(C)=O)c2)c2csc(C(C)=O)c2)cs1	-10	4	1.1	1	-3	0.96	x
COc1ccccc1/C=C/C=N/n1c(-c2ccccn2)n[nH]c1=S	x	4	x	0.95	4	0.96	x
CCOc1ccc(-c2cccc(NS(=O)(=O)c3ccccc3[N+](=O)[O-])c2)nn1	x	2	x	1.1	-5	0.98	x
O=C1CSC(=S)N1N1C(=O)c2cccc([N+](=O)[O-])c2C1=O	49	57*	0.5	1.1	-10	0.43	68*
Cn1c(=O)c2c(nc(NC3CCCCC3)n2CC(=O)C23CC4CC(CC(C4)C2)C3)n(C)c1=O	-1	-100	1	1.2	-23	2*	-465
Cc1ccc(N/C(N)=N/c2nc3c(c(=O)[nH]2)CCCC3)c(C)c1	-54	-26	1.5	1	-1	1.3	x
Cc1cc(C)cc(NC(=O)C2CCN(S(=O)(=O)c3ccc4c(c3)NC(=O)C(C)S4)CC2)c1 (stereo not drawn)	x	-145	x	1.4	-44	2.5*	-96
O=C(CSc1nc2nn(-c3ccccc3)c(=O)c-2c2n1CCCCC2)c1ccc(O)c(O)c1	x	76*	x	0.76	24	0.24	81*
CN(C)c1nc(NC(C)(C)C)nc(SCC(=O)Nc2ccccc2)n1	-7	-16	1.1	0.95	5	1.2	x
O=C(CNC(=S)N(CCCN1CCOCC1)Cc1cccs1)NCCCN1CCOCC1	-10	15	1.1	0.95	5	0.85	x
C#Cc1ccc(C(=O)Nc2ccc(N3CCC(C)CC3)c(C(N)=O)c2)cc1	-27	-10	1.3	0.96	4	1.1	x
CC(C)=CCC/C(C)=C/CNC(=O)C[C@H]1C[C@H](C(=O)N2CCCCC2)[C@@]2(C)c3[nH]c4ccc(Cl)cc4c3CCN2C1=O	x	-11	x	x	x	1.1	x
C=CCn1c(CNS(=O)(=O)c2ccc(F)cc2)n[nH]c1=S	x	-6	x	0.91	9	1.1	x
Cc1ccsc1/C=C/C1=Cc2c(sc(NC(=O)CSc3n[nH]c(N)n3)c2C#N)C(C)(C)C1	17	45*	0.8	0.87	13	0.55	64*
Cc1ccc(O)c(/C=N/NC(=O)C2=NNC(c3ccccc3)(c3ccccc3)C2)c1	-6	x	1.1	x	x	x	x
C#CCOCCOCCOCCNc1nc(N2CCN(C(=O)CCCCCCCCCCNC(=O)Cn3cc(C[C@@H](C)O)nn3)CC2)nc(N2CCN(C(=O)CCCCCCCCCCNC(=O)[C@@H]([C@H](C)CC)n3cc(CCCCCN)nn3)CC2)n1	x	i	x	1.1	-8	6.1*	-459
O=C1c2cc(O)c(O)cc2S(=O)(=O)C1c1ccccc1 (stereo not drawn)	x	51*	x	0.94	6	0.49	62*
